Calls of active or inactive are those of the source.
Assays:
Rattus norvegicus [1] = assay: Neuroleptic activity in ip dosed Sprague-Dawley CD rat assessed as reversal of amphetamine-induced stereotypy compound administered 1hr prior challenge; type: functional
Procedure, shortened: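 Rats dosed ip, then given amphetamine sulfate 5 mg/kg 1 h later. The ED50 is the dose that reverses the amphetamine-induced stereotypy.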

Rattus norvegicus [2] = assay: Neuroleptic activity in decarboxylase-inhibited Sprague-Dawley CD rat brain assessed as increase in DOPA accumulation at 0.01 mmol/kg relative to control; type: functional; set-up: scale not given: the % may be the effect or the level left
Mus musculus [3] = assay: Analgesic activity in Swiss CD mouse at 100 mg/kg, ip measured 2 hrs post treatment by hot-plate method relative to control; type: functional; settings: route intraperitoneal
Procedure, shortened: (§1)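 Male mice, about 20 g, dosed ip in saline. Each mouse was dropped into a glass cylinder on an aluminium plate held at 57 °C. Latency to the first flick of a hind foot was timed at 0.5 and 2 h post-dose, with a 10-s cutoff. At least ten mice per dose. Percent control = mean latency ÷ mean control latency × 100; 200% was the lower bound of activity.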

Mus musculus [4] = assay: Analgesic activity in Swiss CD mouse assessed as elevation of response latency at 100 mg/kg, ip measured 2 hrs post treatment by tail flick method relative to control; type: functional; settings: route intraperitoneal
Procedure, shortened: (§2)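 Male mice, about 20 g, dosed ip in saline (solution or suspension). High-intensity heat was focused on the tail, and latency to a sudden tail flick was timed, with a 10-s cutoff. Tests ran at 0.5 and 2 h post-dose, with at least ten mice per dose. Percent control = mean latency ÷ mean control latency × 100; 200% was the lower bound of activity.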

Mus musculus [5] = assay: Toxicity in Swiss CD mouse assessed as loss of righting reflex at 100 mg/kg, ip measured 0.5 hr post treatment; type: organism-based; set-up: dose 100 mg/kg, route intraperitoneal; settings: in vivo
Procedure, shortened: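 Male Swiss CD mice (about 20 g) given compound ip in saline solution or suspension, usually 5 mL/kg, during hot-plate/tail-flick screening. At least ten mice per dose. Loss of righting reflex noted at 0.5 h after dosing.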

Mus musculus [6] = assay: Analgesic activity in Swiss CD mouse assessed as elevation of response latency at 56 mg/kg, ip measured 0.5 hr post treatment by tail flick method relative to control; type: functional; settings: route intraperitoneal; procedure, shortened: as §2
Mus musculus [7] = assay: Analgesic activity in Swiss CD mouse assessed as elevation of response latency at 56 mg/kg, ip measured 2 hrs post treatment by tail flick method relative to control; type: functional; settings: route intraperitoneal; procedure, shortened: as §2
Mus musculus [8] = assay: Analgesic activity in Swiss CD mouse at 56 mg/kg, ip measured 2 hrs post treatment by hot-plate method relative to control; type: functional; settings: route intraperitoneal; procedure, shortened: as §1
Mus musculus [9] = assay: Analgesic activity in Swiss CD mouse at 56 mg/kg, ip measured 0.5 hr post treatment by hot-plate method relative to control; type: functional; settings: route intraperitoneal; procedure, shortened: as §1
Canis familiaris [10] = assay: Analgesic activity in dog assessed as increase in response threshold at 16 mg/kg, sc measured 0.5 to 2 hrs post treatment by radiant heat method relative to control; type: functional, organism-based; set-up: dose 16 mg/kg; settings: Canis lupus familiaris
Procedure, shortened: (§3)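 Male mongrel dogs, 9-12 kg. The response threshold was the reflex fasciculation of the back muscles under radiant heat. Testing was at 0.5 and 2 h post-dose, with the end point expressed as percent of control latency.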

Mus musculus [11] = assay: Analgesic activity in ip dosed Swiss CD mouse by hot-plate method relative to control in presence of naloxone; type: functional, organism-based
Mus musculus [12] = assay: Analgesic activity in Swiss CD mouse at 32 mg/kg, ip measured 0.5 hr post treatment by hot-plate method relative to control; type: functional; settings: route intraperitoneal; procedure, shortened: as §1
Mus musculus [13] = assay: Analgesic activity in Swiss CD mouse assessed as elevation of response latency at 32 mg/kg, ip measured 2 hrs post treatment by tail flick method relative to control; type: functional; settings: route intraperitoneal; procedure, shortened: as §2
Mus musculus [14] = species: Mus musculus; assay: Toxicity in Swiss CD mouse assessed as Straub tail symptom; type: organism-based; settings: in vivo
[15] = Toxicity in ip dosed Swiss CD mouse measured 0.5 to 2 hrs post treatment; type: organism-based; settings: in vivo
Rattus norvegicus [16] = species: Rattus norvegicus; assay: Toxicity in Sprague-Dawley CD rat assessed as Straub tail symptom; type: organism-based; settings: in vivo
Mus musculus [17] = assay: Analgesic activity in ip dosed Swiss CD mouse by tail flick method relative to control in presence of naloxone; type: functional, organism-based
Mus musculus [18] = assay: Analgesic activity in Swiss CD mouse assessed as elevation of response latency at 32 mg/kg, ip measured 0.5 hr post treatment by tail flick method relative to control; type: functional; settings: route intraperitoneal; procedure, shortened: as §2
Mus musculus [19] = assay: Analgesic activity in Swiss CD mouse at 32 mg/kg, ip measured 2 hrs post treatment by hot-plate method relative to control; type: functional; settings: route intraperitoneal; procedure, shortened: as §1
Rattus norvegicus [20] = assay: Neuroleptic activity in decarboxylase-inhibited Sprague-Dawley CD rat brain assessed as increase in DOPA accumulation at 0.001 mmol/kg relative to control; type: functional; set-up: scale not given: the % may be the effect or the level left
Mus musculus [21] = assay: Analgesic activity in Swiss CD mouse at 100 mg/kg, ip measured 0.5 hr post treatment by hot-plate method relative to control; type: functional; settings: route intraperitoneal; procedure, shortened: as §1
Mus musculus [22] = assay: Analgesic activity in Swiss CD mouse assessed as elevation of response latency at 100 mg/kg, ip measured 0.5 hr post treatment by tail flick method relative to control; type: functional; settings: route intraperitoneal; procedure, shortened: as §2
Rattus norvegicus [23] = assay: Neuroleptic activity in decarboxylase-inhibited Sprague-Dawley CD rat brain assessed as increase in DOPA accumulation at 0.056 mmol/kg relative to control; type: functional; set-up: scale not given: the % may be the effect or the level left
Mus musculus [24] = assay: Analgesic activity in Swiss CD mouse at 100 mg/kg, ip bid for 4 days measured after 4 days by hot-plate method relative to control; type: functional, organism-based; set-up: dose 100 mg/kg
Procedure, shortened: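 Tolerance test in male mice: 100 mg/kg ip bid for 4 days, with hot-plate latency measured against control. A parallel group received morphine sulfate 10 mg/kg ip bid.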

Rattus norvegicus [25] = assay: Neuroleptic activity in decarboxylase-inhibited Sprague-Dawley CD rat brain assessed as increase in DOPA accumulation at 0.1 mmol/kg relative to control; type: functional; set-up: scale not given: the % may be the effect or the level left
Mus musculus [26] = assay: Analgesic activity in Swiss CD mouse at 100 mg/kg, ip bid for 4 days by tail flick method relative to control in presence of naloxone; type: functional, organism-based; set-up: dose 100 mg/kg
Canis familiaris [27] = assay: Analgesic activity in dog assessed as increase in response threshold at 3.2 mg/kg, sc measured 0.5 to 2 hrs post treatment by radiant heat method relative to control; type: functional, Canis lupus familiaris; settings: route subcutaneous
Procedure, shortened: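 Male mongrel dogs (9-12 kg) received the agent sc in saline solution or suspension. The radiant heat stimulus end point was reflex fasciculation of the back muscles. Each animal was tested 0.5 and 2 h after dosing, and the end point was expressed as percent of control latency.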

Mus musculus [28] = assay: Analgesic activity in Swiss CD mouse at 100 mg/kg, ip bid for 4 days measured after naloxone challenge on day 4 by hot-plate method relative to control; type: functional, organism-based; set-up: dose 100 mg/kg
Mus musculus [29] = assay: Analgesic activity in Swiss CD mouse at 100 mg/kg, ip bid for 4 days by hot-plate method relative to control in presence of naloxone; type: functional, organism-based; set-up: dose 100 mg/kg
Rattus norvegicus [30] = assay: Analgesic activity in Sprague-Dawley CD rat at 32 mg/kg, ip measured 0.5 to 2 hrs post treatment by flinch-jump method relative to control; type: functional, organism-based; set-up: dose 32 mg/kg
Procedure, shortened: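 Male rats, 200-300 g, dosed ip (saline solution or suspension). A single rising series of 1-s foot shocks was given just before and at 0.5 and 2 h after dosing. The minimum shock intensity (mA) evoking each behaviour was recorded. No response at the 2.2-mA level counted as activity. At least five rats per dose.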

Canis familiaris [31] = assay: Analgesic activity in po dosed dog assessed as increase in response threshold by radiant heat method; type: functional; settings: Canis lupus familiaris; procedure, shortened: as §3
Canis familiaris [32] = species: Canis familiaris; assay: Analgesic activity in dog assessed as increase in response threshold by radiant heat method; type: functional, organism-based; settings: Canis lupus familiaris
Procedure, shortened: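 Male mongrel dogs (9-12 kg) given drug sc or orally; radiant heat threshold read as reflex fasciculations of the back muscles. Tested at 0.5 and 2 h after dosing, with the end point expressed as percent of control latency.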

SMILES: COc1ccc(Cl)c2c1CCC(CN1CCC3(CC1)C(=O)NCN3c1ccccc1)=C2
- ED50 (Rattus norvegicus [1]): 1 mg/kg
- Activity (Rattus norvegicus [2]): 154%

SMILES: CCc1ccc2c(c1)C=C(CN1CCCC1)CC2.Cl
- Activity (Mus musculus [3]): 130%
- Activity (Mus musculus [4]): 198%
- Activity (Mus musculus [5]): Toxic

SMILES: CCOC(=O)C1(c2ccccc2)CCN(C)CC1 [MEPERIDINE]
- Activity (Mus musculus [6]): 194%
- Activity (Mus musculus [7]): 160%
- Activity (Mus musculus [8]): 231%
- Activity (Mus musculus [9]): 296%
- Activity (Canis familiaris [10]): Active

SMILES: COc1ccc(Cl)c2c1CCC(CN1CCC(OC(C)=O)(c3ccccc3)CC1)=C2.Cl.O
- Activity (Mus musculus [11]): inactive
- Activity (Mus musculus [12]): 315%
- Activity (Mus musculus [13]): 320%
- Activity (Mus musculus [14]): Toxic
- LD50 [15]: 32 mg/kg
- Activity (Rattus norvegicus [16]): Toxic
- Activity (Mus musculus [17]): inactive
- Activity (Mus musculus [18]): 317%
- Activity (Mus musculus [19]): 345%

SMILES: CCOC1(c2ccccc2)CCN(CC2=Cc3c(Cl)ccc(OC)c3CC2)CC1
- Activity (Mus musculus [3]): 156%
- Activity (Rattus norvegicus [20]): 491%
- Activity (Mus musculus [21]): 262%
- Activity (Mus musculus [4]): 157%
- Activity (Mus musculus [22]): 196%

SMILES: COc1ccc(Cl)c2c1CCC(CN1CCC(C(=O)N3CCCC3)CC1)=C2.Cl.O
- Activity (Mus musculus [3]): 155%
- Activity (Mus musculus [21]): 213%
- Activity (Mus musculus [4]): 172%
- Activity (Mus musculus [22]): 262%
- Activity (Rattus norvegicus [2]): 332%

SMILES: Br.COc1ccc(Cl)c2c1CCC(CN1CCOCC1)=C2
- Activity (Mus musculus [3]): 90%
- Activity (Mus musculus [21]): 95%
- ED50 (Rattus norvegicus [1]): > 32 mg/kg
- Activity (Rattus norvegicus [23]): 243%
- Activity (Mus musculus [4]): 125%
- Activity (Mus musculus [22]): 136%

SMILES: Br.COc1ccc(Cl)c2c1CCC(CN1CCCC1)=C2
- Activity (Mus musculus [3]): 117%
- Activity (Mus musculus [21]): 282%
- Activity (Mus musculus [24]): Active
- Activity (Rattus norvegicus [25]): 288%
- Activity (Mus musculus [26]): Active
- Activity (Canis familiaris [27]): 50%
- ED50 (Rattus norvegicus [1]): 32 mg/kg
- Activity (Mus musculus [28]): Active
- Activity (Mus musculus [29]): Active
- Activity (Mus musculus [4]): 135%
- Activity (Rattus norvegicus [30]): Active
- Activity (Mus musculus [22]): 238%
- ED50 (Canis familiaris [31]): 16.2 mg/kg

SMILES: COc1ccc(Cl)c2c1CCC(CN1CCC(C(N)=O)CC1)=C2.O
- Activity (Mus musculus [11]): inactive
- Activity (Mus musculus [3]): 329%
- Activity (Mus musculus [21]): 314%
- Activity (Canis familiaris [32]): inactive
- Activity (Mus musculus [14]): Non-toxic
- Activity (Mus musculus [4]): 132%
- Activity (Mus musculus [22]): 274%
- Activity (Rattus norvegicus [16]): Non-toxic
- Activity (Mus musculus [17]): inactive
